Assay results collected from several papers.
Each line is one published result; the experiments were not run side by side. Values after ≈ are worked out from the molar mass of the structure shown.
Organism: Nakaseomyces glabratus

| Structure (SMILES) | read-out | technique | strain | time | measurement | value |
| --- | --- | --- | --- | --- | --- | --- |
| CCCCOc1c(OC)cc(NC(C)CCCN)c2nc(C(C)(C)C)cc(C)c12 (stereo not shown) | microbial killing |  | ATCC90030 |  | MFC | > 20 µg/mL |
| CC[C@H](C)C[C@H](C)CCCCCCCCC(=O)N[C@H]1C[C@@H](O)[C@@H](NCCN)NC(=O)[C@@H]2[C@@H](O)CCN2C(=O)[C@H]([C@H](O)CCN)NC(=O)[C@H]([C@H](O)[C@@H](O)c2ccc(O)cc2)NC(=O)[C@@H]2C[C@@H](O)CN2C(=O)[C@H]([C@@H](C)O)NC1=O | microbial growth | broth dilution | ATCC2001 | 48 h | MIC | 0.06 µg/mL (≈ 0.0549 µM) |
| COc1ccccc1-n1cc(Cn2c(C(=O)O)nc3ccccc3c2=O)nn1 | microbial growth | broth dilution | ATCC90030 | 24 h | IC50 | 29.4 µg/mL (≈ 77.9 µM) |
| CCCCCOc1c(OC)cc(NC(C)CCCNC(=O)C(N)CC(C)C)c2nc(C(C)(C)C)ccc12 (stereo not shown) | microbial growth |  | ATCC90030 |  | IC50 | 11.3 µg/mL (≈ 22 µM) |
| CCCCCCCCCCCN1CCNCC1 | microbial growth | broth dilution | ATCC2001 | 48 h | MIC | 7.8 µg/mL (≈ 32.4 µM) |
| CCCCCOc1c(OC)cc(NC(C)CCCNC(=O)C(N)CCCNC(=N)N)c2nc(C(C)(C)C)ccc12 (stereo not shown) | microbial killing |  | ATCC90030 |  | MFC | 20 µg/mL (≈ 35.9 µM) |
| CCCCCN1CCN(CC(O)(Cn2cncn2)c2ccc(F)cc2F)CC1 (stereo not shown) | microbial growth | broth dilution | ATCC2001 | 48 h | MIC | > 31.3 µg/mL |
| CCCCCOc1c(OC)cc(NC(C)CCCNC(=O)C(N)Cc2ccccc2)c2nc(C(C)(C)C)ccc12 (stereo not shown) | microbial growth |  | ATCC90030 |  | IC50 | 10.9 µg/mL (≈ 20 µM) |
| CCCCCCCCN1CCNCC1 | microbial growth | broth dilution | ATCC2001 | 48 h | MIC | > 31.3 µg/mL |
| CCCCCCCOc1c(OC)cc(NC(C)CCCN)c2nc(C(C)(C)C)cc(C)c12 (stereo not shown) | microbial growth |  | ATCC90030 |  | IC50 | 4.3 µg/mL (≈ 9.69 µM) |
| COc1cc(C(C)(C)C#Cc2c(C)nc(N)nc2N)cc(OC)c1OC | microbial growth | resazurin |  |  | MIC | 178 µg/mL (≈ 499 µM) |
| CCOC(=O)c1nc2ccccc2c(=O)n1Cc1cn(-c2cccc(Cl)c2)nn1 | microbial growth | broth dilution | ATCC90030 | 24 h | IC50 | 58.2 µg/mL (≈ 142 µM) |
| CCCCCCOc1c(OC)cc(NC(C)CCCN)c2nc(C(C)(C)C)ccc12 (stereo not shown) | microbial growth |  | ATCC90030 |  | IC50 | 11.5 µg/mL (≈ 27.6 µM) |
| CCOC(=O)c1nc2ccccc2c(=O)n1Cc1cn(-c2cccc([N+](=O)[O-])c2)nn1 | microbial growth | broth dilution | ATCC90030 | 24 h | IC50 | 354 µg/mL (≈ 842 µM) |
| CCCCCCOc1c(OC)cc(NC(C)CCCNC(=O)C(N)Cc2cnc[nH]2)c2nc(C(C)(C)C)ccc12 (stereo not shown) | microbial growth | broth dilution | ATCC90030 |  | MIC | 20 µg/mL (≈ 36.2 µM) |
| CCCCCN1CCNCC1 | microbial growth | broth dilution | ATCC2001 | 48 h | MIC | > 31.3 µg/mL |
| OC(Cn1cncn1)(Cn1cncn1)c1ccc(F)cc1F | microbial killing |  | ATCC2001 |  | MFC | > 64 µg/mL |
| O=C(O)c1nc2ccccc2c(=O)n1Cc1cn(-c2cccc(F)c2)nn1 | microbial growth | broth dilution | ATCC90030 | 24 h | IC50 | 262 µg/mL (≈ 717 µM) |
| C#CCCCCCCCCC=CCC(O)CC(O)CO (stereo not shown) | microbial growth | broth dilution | ATCC90030 |  | IC50 | > 8 µg/mL |
| OC(Cn1cncn1)(Cn1cncn1)c1ccc(F)cc1F | microbial growth | broth dilution | MY1381 |  | MIC50 | 4 µg/mL (≈ 13.1 µM) |
| CCOC(=O)c1nc2ccccc2c(=O)n1Cc1cn(-c2ccccc2F)nn1 | microbial growth | broth dilution | ATCC90030 | 24 h | IC50 | 245 µg/mL (≈ 622 µM) |
| C[C@@H]1[C@H](O)[C@@H](C)/C=C/C=C/C=C/C=C/C=C/C=C/C=C/[C@H](O[C@@H]2O[C@H](C)[C@@H](O)[C@H](N)[C@@H]2O)C[C@@H]2O[C@](O)(C[C@@H](O)C[C@@H](O)[C@H](O)CC[C@@H](O)C[C@@H](O)CC(=O)O[C@H]1C)C[C@H](O)[C@H]2C(=O)O | microbial growth |  | ATCC90030 |  | IC50 | 0.31 µg/mL (≈ 0.335 µM) |
| Cc1cccc(-n2cc(Cn3c(C(=O)O)nc4ccccc4c3=O)nn2)c1 | microbial growth | broth dilution | ATCC90030 | 24 h | IC50 | 245 µg/mL (≈ 677 µM) |
| CCCCCCCCCCCCCN1CCN(CC(O)(Cn2cncn2)c2ccc(F)cc2F)CC1 (stereo not shown) | microbial growth | broth dilution | ATCC2001 | 48 h | MIC | 0.975 µg/mL (≈ 1.93 µM) |
| CCOC(=O)c1nc2ccccc2c(=O)n1Cc1cn(-c2ccc(F)cc2)nn1 | microbial growth | broth dilution | ATCC90030 | 24 h | IC50 | 292 µg/mL (≈ 744 µM) |
| CCCCCCCCCN1CCN(CC(O)(Cn2cncn2)c2ccc(F)cc2F)CC1 (stereo not shown) | microbial growth | broth dilution | ATCC2001 | 48 h | MIC | 3.9 µg/mL (≈ 8.67 µM) |
| CCOC(=O)c1nc2ccccc2c(=O)n1Cc1cn(-c2ccccc2C)nn1 | microbial growth | broth dilution | ATCC90030 | 24 h | IC50 | 351 µg/mL (≈ 902 µM) |
| CCCCCCCCCCCCCCN1CCN(CC(O)(Cn2cncn2)c2ccc(F)cc2F)CC1 (stereo not shown) | microbial growth | broth dilution | ATCC2001 | 48 h | MIC | > 31.3 µg/mL |
